Here are results for 23 molecules from ChEMBL document CHEMBL1687933, “Synthesis and pharmacological evaluation of fluorine-containing D₃ dopamine receptor ligands” (J Med Chem, 2011).

pKi: −log10 of the molar value.

Series [1] is described as follows: Partition coefficient, log P of the compound. It counts as physicochemical. As to conditions: octanol/water.
The species named for series [2] is Homo sapiens. Briefly: Selectivity ratio of Ki for human D2 receptor to Ki for human D3 receptor. In outline:
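Selectivity index is Ki(D2)/Ki(D3). Both Ki values come from [125I]IABN competition on membranes of HEK 293 cells stably expressing the human receptor. Incubation was 60 min at 37°C at pH 7.5, with Cheng–Prusoff correction.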

Series [3] deals with D(2) dopamine receptor (Homo sapiens, UniProt P14416). Description: Displacement of [125I]-IABN from human D2 receptor transfected in human HEK 293 cells by gamma-counting. It counts as cell-based, HEK293. In outline: (§1)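 Nonspecific binding defined with 20 µM (+)-butaclamol. Inhibitor spans 5 log units at two points per decade, in triplicate. Filtration and gamma counting. One-site IC50 converted to Ki by Cheng–Prusoff. At least three independent experiments.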
For orientation: In a radioligand displacement assay an active substance lowers the binding of a labelled ligand.

In series [4] the target is D(3) dopamine receptor (Homo sapiens, UniProt P35462). Description: Displacement of [125I]-IABN from human D3 receptor transfected in human HEK 293 cells by gamma-counting. It counts as cell-based, HEK293. Put shortly: as §1
The target of series [5] is T1, D(4) dopamine receptor (Homo sapiens, UniProt P21917).
T1 sequence (P21917 whole entry): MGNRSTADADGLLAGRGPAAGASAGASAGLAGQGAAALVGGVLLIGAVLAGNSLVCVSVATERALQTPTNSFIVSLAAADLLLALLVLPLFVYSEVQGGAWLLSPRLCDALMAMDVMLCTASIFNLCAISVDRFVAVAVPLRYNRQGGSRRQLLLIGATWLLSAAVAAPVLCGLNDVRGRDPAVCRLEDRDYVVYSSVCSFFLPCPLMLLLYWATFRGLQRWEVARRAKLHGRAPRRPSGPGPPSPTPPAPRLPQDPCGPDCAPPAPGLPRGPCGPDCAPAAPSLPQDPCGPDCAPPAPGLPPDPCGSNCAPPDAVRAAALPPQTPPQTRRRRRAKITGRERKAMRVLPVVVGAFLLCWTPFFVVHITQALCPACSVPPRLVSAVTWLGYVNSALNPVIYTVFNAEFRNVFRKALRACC
Briefly: Binding affinity to human D4 receptor transfected in human HEK293 cells by gamma-counting. It counts as cell-based. In outline:
as §1

The target in series [6] is Sigma non-opioid intracellular receptor 1 (Cavia porcellus, UniProt Q60492). Briefly: Displacement of [3H]-pentazocine from guinea pig sigma1 receptor by liquid scintillation counting. In outline: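 Guinea pig brain membranes (~300 µg protein) incubated with ~5 nM (+)-[3H]-pentazocine for 90 min at room temperature in Tris-HCl/NaCl/EDTA pH 7.4. […] Filtration and scintillation counting. IC50 taken from a one-site fit.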
Sequence of Sigma non-opioid intracellular receptor 1 (Q60492 whole entry): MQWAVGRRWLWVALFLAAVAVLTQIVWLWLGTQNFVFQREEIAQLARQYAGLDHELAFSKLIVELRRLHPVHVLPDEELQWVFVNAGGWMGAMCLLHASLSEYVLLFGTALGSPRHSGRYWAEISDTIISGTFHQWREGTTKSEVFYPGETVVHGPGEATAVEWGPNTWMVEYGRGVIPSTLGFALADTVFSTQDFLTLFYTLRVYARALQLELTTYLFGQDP

Sequence of D(3) dopamine receptor (P35462 whole entry): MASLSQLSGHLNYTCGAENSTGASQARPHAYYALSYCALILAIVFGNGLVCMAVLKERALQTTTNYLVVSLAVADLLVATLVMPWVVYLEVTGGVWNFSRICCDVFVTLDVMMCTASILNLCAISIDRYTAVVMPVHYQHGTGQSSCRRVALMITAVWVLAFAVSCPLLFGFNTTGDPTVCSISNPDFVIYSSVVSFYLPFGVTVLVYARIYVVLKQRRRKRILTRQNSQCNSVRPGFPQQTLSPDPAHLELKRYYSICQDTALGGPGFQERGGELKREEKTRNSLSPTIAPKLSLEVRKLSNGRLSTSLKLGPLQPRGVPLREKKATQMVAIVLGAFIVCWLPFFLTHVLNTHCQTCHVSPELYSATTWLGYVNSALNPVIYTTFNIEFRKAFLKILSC
Sequence of D(2) dopamine receptor (P14416 whole entry): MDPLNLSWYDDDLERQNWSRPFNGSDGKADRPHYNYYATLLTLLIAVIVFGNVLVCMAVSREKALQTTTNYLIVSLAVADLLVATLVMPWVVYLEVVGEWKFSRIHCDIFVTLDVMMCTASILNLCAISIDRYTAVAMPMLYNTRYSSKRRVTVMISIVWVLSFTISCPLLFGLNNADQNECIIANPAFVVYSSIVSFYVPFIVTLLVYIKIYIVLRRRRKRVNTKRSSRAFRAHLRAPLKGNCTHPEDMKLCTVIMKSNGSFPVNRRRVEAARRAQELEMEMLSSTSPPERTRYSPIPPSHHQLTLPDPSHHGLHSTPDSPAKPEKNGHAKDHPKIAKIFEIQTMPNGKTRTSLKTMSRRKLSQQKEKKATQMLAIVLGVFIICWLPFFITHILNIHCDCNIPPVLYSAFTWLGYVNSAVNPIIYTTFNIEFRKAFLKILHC

In series [1], `COc1ccccc1N1CCN(C/C=C/CNC(=O)c2cc(Br)ccc2OCCF)CC1` came in with a log partition coefficient (logP) of 4.49. The Ratio Ki in series [2] amounted to 1. In addition, the negative-log Ki (pKi) in series [3] and in series [4] was 7.87 throughout.

Turning to `COc1ccccc1N1CCN(CCCCNC(=O)c2ccc(OCCF)cc2)CC1`, the pKi was 5.85 in series [5], 5.32 in series [6], 7.57 in series [3] and 8.96 in series [4]. In series [1], this molecule registered a logP of 3.48. For the same molecule, the Ratio Ki in series [2] amounted to 25.

Regarding `CN(C)c1ccc(C(=O)NCCCCN2CCN(c3ccccc3OCCF)CC2)cc1`, the negative-log Ki (pKi) in series [5] is 6.05; in series [6], 5.71; in series [3], 7.82; in series [4] it was 9.19. The lipophilicity (logP) in series [1] came to 3.75.

In series [1], `O=C(NC/C=C/CN1CCN(c2ccccc2OCCF)CC1)c1ccc(OCCOCCF)cc1` gave a log partition coefficient (logP) of 3.41. For the same molecule, the Ratio Ki in series [2] worked out at 3.3. Also, the negative-log Ki (pKi) in series [3] was 7.19; in series [4] it was 7.71.

Regarding `COc1ccccc1N1CCN(CCCCNC(=O)c2ccc(CCF)cc2)CC1`, the pKi was 6.09 in series [5], 5.45 in series [6], 7.26 in series [3] and 8.62 in series [4]. The molecule also yielded a log partition coefficient (logP) in series [1] of 2.94.

With `O=C(NCCCCN1CCN(c2ccccc2OCCF)CC1)c1ccc(CCF)cc1`, the logP in series [1] came out at 3.68. The Ratio Ki in series [2] is 3.1. The pKi was 7.67 in series [3] and 8.16 in series [4].

Take `O=C(NCCCCN1CCN(c2ccccc2OCCF)CC1)c1ccc(-c2ccsc2)cc1`: the negative logarithm of the Ki (pKi) was 6.61 in series [5] and 4.68 in series [6]. The molecule also showed a lipophilicity (logP) in series [1] of 4.67.

`COc1ccccc1N1CCN(CCCCNC(=O)c2ccc(OCCOCCOCCF)cc2)CC1`: the pKi in series [5] is 5.68; in series [6], 5.31; in series [3] it was 7.28; in series [4], 8.38. The same molecule returned a logP in series [1] of 2.72. Moreover, in series [2], the Ratio Ki was determined as 12.2.

`CN(C)c1ccc(C(=O)NC/C=C/CN2CCN(c3ccccc3OCCF)CC2)cc1`: in series [1], the lipophilicity (logP) turned out to be 3.83. Besides, the Ratio Ki in series [2] came to 9.8. In addition, the negative-log Ki (pKi) in series [3] was 7.45; in series [4], 8.44.

Take `COc1ccccc1N1CCN(C/C=C/CNC(=O)c2ccc(CCF)cc2)CC1`: the logP in series [1] was found to be 3.43. Further, in series [2], the Ratio Ki is 5.2. The negative-log Ki (pKi) in series [3] is 6.88; in series [4], 7.60.

The molecule `COc1ccccc1N1CCN(C/C=C/CNC(=O)c2cc(C)ccc2OCCF)CC1` showed a logP in series [1] of 3.66. For the same molecule, the Ratio Ki in series [2] was 1. Besides, the results for the pKi in series [3] and in series [4] were 7.75 and 7.73, respectively.

`COc1ccccc1N1CCN(C/C=C/CNC(=O)c2cc(Br)cc(OC)c2OCCF)CC1` displayed a lipophilicity (logP) in series [1] of 4.15. Also, the Ratio Ki in series [2] was determined as 4.2. Moreover, the pKi in series [3] was 7.24; in series [4], 7.86.

Take `COc1ccccc1N1CCN(CCCCNC(=O)c2ccc(N(C)C)cc2)CC1`: the pKi was 6.05 in series [5], 5.90 in series [6], 7.46 in series [3] and 9.10 in series [4]. Also, the logP in series [1] came out at 3.09. Moreover, in series [2], the Ratio Ki is 43.

Consider `O=C(NCCCCN1CCN(c2ccccc2OCCF)CC1)c1ccc(OCCOCCOCCF)cc1`, for which the lipophilicity (logP) in series [1] is 2.98. Moreover, the Ratio Ki in series [2] turned out to be 6.1. For the same molecule, the values for the pKi in series [3] and in series [4] were 7.50 and 8.28, respectively.

Regarding `O=C(NCCCCN1CCN(c2ccccc2OCCF)CC1)c1ccc(OCCOCCF)cc1`, the logP in series [1] was determined as 3.34. In addition, the pKi in series [3] was 7.85; in series [4] it was 8.60.

The molecule `COc1ccccc1N1CCN(CCCCNC(=O)c2ccc(OCCOCCF)cc2)CC1` gave a lipophilicity (logP) in series [1] of 3.08. Also, the pKi in series [4] was 8.21.

`COc1ccccc1N1CCN(C/C=C/CNC(=O)c2ccc(OCCOCCF)cc2)CC1` gave a logP in series [1] of 3.16. The Ratio Ki in series [2] was determined as 3.3. The negative-log Ki (pKi) was 7.23 in series [3] and 7.74 in series [4].

For `O=C(NC/C=C/CN1CCN(c2ccccc2OCCF)CC1)c1ccc(CCF)cc1`, the negative-log Ki (pKi) is 6.05 in series [5], 5.14 in series [6], 7.75 in series [3] and 8.96 in series [4]. In addition, in series [1], the logP came to 3.61. Moreover, in series [2], the Ratio Ki stood at 16.1.

Regarding `COc1ccccc1N1CCN(C/C=C/CNC(=O)c2cc(I)ccc2OCCF)CC1`, the lipophilicity (logP) in series [1] was 4.73. For the same molecule, in series [2], the Ratio Ki is 1.2. Further, the negative-log Ki (pKi) in series [3] is 7.88; in series [4], 7.96.

Turning to `O=C(NCCCCN1CCN(c2ccccc2OCCF)CC1)c1ccc(OCCF)cc1`, the pKi in series [5] is 6.00; in series [6] it was 5.36; in series [3] it was 7.82; in series [4], 9.28. This molecule displayed a lipophilicity (logP) in series [1] of 3.73.

In series [1], `COc1ccccc1N1CCN(C/C=C/CNC(=O)c2ccc(OCCF)cc2)CC1` registered a logP of 3.55. In series [2], the Ratio Ki came out at 8.9. In addition, the results for the pKi in series [3] and in series [4] were 7.26 and 8.21, respectively.

Turning to `O=C(NC/C=C/CN1CCN(c2ccccc2OCCF)CC1)c1ccc(-c2ccsc2)cc1`, the negative logarithm of the Ki (pKi) is 6.74 in series [5], 5.11 in series [6], 7.15 in series [3] and 8.96 in series [4]. This molecule also had a log partition coefficient (logP) in series [1] of 4.74. In addition, the Ratio Ki in series [2] was 64.

In series [1], `O=C(NC/C=C/CN1CCN(c2ccccc2OCCF)CC1)c1ccc(OCCF)cc1` yielded a lipophilicity (logP) of 3.81. Further, the Ratio Ki in series [2] was determined as 4.5. The negative logarithm of the Ki (pKi) in series [3] was 7.42; in series [4], 8.08.

The logP is the decadic logarithm of the partition coefficient of the neutral form, usually between octanol and water. What is called pKi is −log10 of the Ki, conventionally taken in molar units.
